Assay outcomes as filed in PubChem BioAssay.
Hits are enriched below; roughly 2% of the tested compounds scored in any of these assays.
HCV NS3 hel inh – inhibitors of HCV NS3 helicase, primary screen, biochemical, Cy5 molecular beacon fluorescence; actives 0.56% (n = 290,000); inhibition, % at 10.9 µM; Hepatitis C virus NS3 helicase; NS3 helicase DNA unwinding;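 active means inhibition above the mean of all tested compounds plus 3 SD, set per campaign, cut at about 35% in these data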;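 further: 0% = DMSO wells and 100% = thioflavine S control wells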
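Measured by: Cy5 fluorescence, 0 and 60 min reads / Assay system: NS3 helicase fragment of HCV / Control set: low DMSO, high thioflavine S at 110 µM / Times: 1 h reaction at 25 °C, ATP-initiated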
FID counter – compounds displacing fluorescent DNA intercalator, primary screen, artefact control for HCV NS3 helicase inhibitor project, biochemical, FID fluorescence; DNA fluorescent intercalator displacement; inhibition, % at 7.9 µM; actives 0.17% (n = 290,000); AID 1845, 2009; in the data active means inhibition above about 37%;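 further: 0% = vehicle and 100% = reference compound; higher means more ethidium bromide displaced from hairpin DNA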
eIF4H inh – human eIF4H binding inhibitors, primary screen, translation initiation inhibitor project, biochemical, uHTS, fluorescence polarization; eIF4H fluorescence polarization binding assay; inhibition, % at 35 µM; actives 0.94% (n = 290,000);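 further: calls also rest on retests at 20 µM and on dose response follow-up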
HCV core dimer – inhibitors of HCV core protein dimerization, primary screen, biochemical, TR-FRET, high-throughput; TR-FRET GST/Flag-core106 dimerization, 1536-well; inhibition, % at 5 µM; actives 0.33% (n = 300,000); AID 1899, 2009;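 active means inhibition above the mean of all tested compounds plus 3 SD, set per screening campaign, cut at about 45% in these data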
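Assay system: GST-tagged and Flag-tagged HCV core protein residues 1-106 / Times: compound-protein-antibody incubation 4 h at 22.5 °C / Signal: time-resolved FRET, ex 340 nm, em 617 and 671 nm / Evaluation: % inhibition based on acceptor/donor emission ratio / Benchmarks: wells lacking GST-core106 and wells with excess unlabelled core106 / Repeats: singlicate, one well per compound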
PABP polyA inh – PABP poly(A) RNA binding inhibitors, primary screen, biochemical, fluorescence polarization, uHTS. actives 1% (n = 290,000). AID 2014, 2009. Polyadenylate-binding protein 1 (Homo sapiens), P11940. inhibition, % at 35 µM;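 further: calls also rest on retests at 20 µM and on dose response follow-up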
MLLE-PAM2 inh – inhibitors of PABP1 MLLE–PAM2 peptide binding, primary screen, biochemical, fluorescence polarization, FITC-PAM2, GST-MLLE | Polyadenylate-binding protein 1 (Homo sapiens), P11940 | inhibition, % at 20 µM | actives 0.36% (n = 360,000); in the data active means inhibition above about 35%, passing the limit was not always enough;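 further: plate controls were DMSO wells with GST-MLLE for no effect and wells lacking GST-MLLE protein for full effect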
Starred values were filed as active, the others as inactive; x = no result shown; + = active, no number. Unless noted, how the calls were made is not given here.

SMILES | HCV NS3 hel inh | FID counter | eIF4H inh | HCV core dimer | PABP polyA inh | MLLE-PAM2 inh
CCOC(=O)c1[nH]c2ccccc2c1NC(=O)NC(C)C | 5 | -9 | -3 | 1 | -1 | -3
CC(=O)c1ccc(NS(=O)(=O)c2cccc(C(=O)Nc3ccccc3C(=O)O)c2)cc1 | 15 | -4 | 1 | -2 | 22 | 1
Cc1cc(C(=O)NC(=S)Nc2cccc(NC(=O)C(C)C)c2)ccc1[N+](=O)[O-] | -18 | -2 | -3 | -6 | 6 | 38*
O=c1c2c([N+](=O)[O-])cc([N+](=O)[O-])cc2nc2ccccn12 | 13 | 11 | 82* | 38 | 57* | -4
O=C(CCNc1ccc(Cc2ccncc2)cc1)c1ccc([N+](=O)[O-])cc1 | 6 | 3 | -11 | 20 | -7 | 40*
COc1cc(O)c2c(c1)OC(c1ccc(O)cc1)CC2=O (centres undefined) | 10 | -16 | 10 | 3 | 4 | -11
Cc1ccccc1-c1cnc(C(O)c2ccc(F)c(F)c2)[nH]1 (centres undefined) | x | x | x | x | x | -16
CN(C(=O)c1cccc(NC(=O)Cc2ccc(NC(=O)C3CCCN(C(=O)C4CCC4)C3)cc2)c1)C1CCC1 (centres undefined) | x | x | x | x | x | 6
COc1ccc(/C=c2\s/c(=C(/C#N)C(=O)NCc3ccco3)n(-c3ccccc3)c2=O)cc1 | 8 | 0 | 1 | 58* | 4 | -17
CCC1(C)NC(=O)N(CC(=O)Nc2sc3c(c2C(=O)OC)CCCCC3)C1=O (centres undefined) | -4 | -14 | -7 | 2 | 10 | 19
COC(=O)c1sccc1NC(=S)Nc1cc(C)cc(C)c1 | 2 | 1 | 0 | 3 | -3 | 38*
O=C(CSc1nnc(-c2cccnc2)o1)Nc1ccccc1Br | -4 | -5 | -9 | 8 | -3 | 9
C#CCOCCOCCOCCNc1nc(N2CCN(C(=O)C(Cc3ccc(O)cc3)n3cc(C(N)CC(C)C)nn3)CC2)nc(N2CCN(C(=O)C(Cc3cc4ccccc4[nH]3)n3cc(C(N)Cc4ccc(O)cc4)nn3)CC2)n1 (centres undefined) | -63 | 40* | 11 | -3 | 36 | x
Cc1noc(C)c1NC(=O)Nc1ccc2c(c1)C(=O)N([C@H](C)CO)C[C@H](C)[C@@H](CN(C)S(=O)(=O)c1ccc(Cl)cc1)OCCCC[C@@H](C)O2 | x | x | x | x | x | 1
Cc1nc(N(C)C2CCCCC2)c2nnn(Cc3ccc(F)cc3)c2n1 | x | x | x | x | x | 5
C[C@H](NC(=O)c1ccc(Cl)cc1)C(=O)NNC(=O)c1cccs1 | x | x | x | x | x | -3
CCCCc1c(C)nc2ccc(C)cc2c1SCCC(=O)O | 10 | -37 | -2 | 1 | 3 | 2
C/C=C/COC(=O)c1[nH]c2c(c1C)C(=O)CC(c1ccc(N(C)C)cc1)C2 (centres undefined) | -1 | -7 | -7 | 6 | -6 | 10
c1csc(CNc2nc(Oc3ccncc3)c3sccc3n2)c1 | x | x | x | x | x | 7
O=C1c2cccc3cc([N+](=O)[O-])cc(c23)C(=O)N1CCN1CCCC1 | 18 | 72* | 81 | x | 40 | 50*
CN(C(=O)CN1C(=O)/C(=C/c2ccccc2Cl)SC1=S)C1CCS(=O)(=O)C1 (centres undefined) | -6 | -26 | -4 | -1 | 10 | 41*
CNc1nc(C)c(C(=O)OCC(=O)OC)s1 | -4 | 37* | 1 | -4 | -15 | 1
COc1cc(/C=N/NC(=O)c2cccnc2)cc2c1OCO2 | 7 | -7 | -4 | 6 | 0 | 8
O=C(O)CNc1ccccc1C(=O)O | 4 | 0 | 74* | -3 | 39 | 3
COc1ccc(NC(=O)COC(=O)CCNS(=O)(=O)c2ccccc2)cc1OC | -4 | -3 | + | 0 | 58* | -19
O=C1C=CC(=O)c2c(O)c(N3CCN(CCOCCO)CC3)c(Br)c(O)c21 | x | x | x | x | x | 94*
Cc1cc2ncn(-c3ncccc3[N+](=O)[O-])c2cc1C | 13 | -10 | -10 | 1 | 8 | 61*
CCCCC1Cc2[nH]c(=S)[nH]c(=O)c2C(c2ccc(Cl)cc2)O1 (centres undefined) | x | x | x | x | x | 26
C=CCNC(=O)C1CC(=O)N(c2ccc(OCC(=O)Nc3ccc(Cl)cc3)cc2)C1 (centres undefined) | -12 | -25 | -10 | 2 | -2 | 6
